Assay results taken from the EternaBench riboswitch data.

Tested on: MS2 coat protein
Test: apparent Kd, MS2 coat protein; higher = weaker binding; RNA-MaP array; theophylline 2 mM where present
Method in brief: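 Binding was read on Illumina sequencing-chip clusters where stalled E. coli RNA polymerase had transcribed each design. A titration of SNAP-549-labelled MS2 coat protein began at 0.7 or 1.5 nM and doubled to 3 µM, once without ligand and once with constant ligand, in 100 mM Tris-HCl pH 7.5, 80 mM KCl, 4 mM MgCl2, BSA, DTT, yeast tRNA and Tween-20. The apparent Kd is the median of filtered per-cluster binding-curve fits, based on green signal normalised to red-channel RNA signal and control-cluster median Fmax.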

[1] = designed as: ON switch for theophylline, no ligand
[2] = ligand present: theophylline, designed as: ON switch for theophylline
[3] = designed as: OFF switch for theophylline, no ligand
[4] = ligand present: theophylline, designed as: OFF switch for theophylline

Sequence | apparent Kd [1] | apparent Kd [2] | apparent Kd [3] | apparent Kd [4]
UUUGAUAGGACAGAUACCAGCGUGUUGUUGAACAUGAGGAUCACCCAUGUAGUGAUCAAGCGCCCUUGGCAGCUGGUUUGUUAGG | 236 nM | 81.7 nM |  | 
AACUAAUCACAUGAGGAUCACCCAUGUGAUACCAGCUAAUCCCAAAGCCCUUGGCAGCACCUUUGGGUCCCGGUGUGUUUGAACA |  |  | 9.6 nM | 21.9 nM
GAUGAACUAUAUGAUACCAGACAACAUGAGGAUCACCCAUGUGUAAGUCGUCCUCUGCCUGUCCCUUGGCAGCGUAUAGUUUAUC |  |  | 47.6 nM | 84 nM
CUCUGAGUCCGAAAGGACUCAGAGGCGGAUACCAGCGAGGUCCAUCGCCCUUGGCAGCCGAACAUGAGGAUCACCCAUGUCGGUA | 10.5 nM | 14.5 nM |  | 
AGCGCAGGUCCUGAUACCAGAGACAUGAGGAUCACCCAUGUCCGAUGGUCCUGCCUCAGGCUCCCUUGGCAGCAGGGCUUGUGCU |  |  | 10.3 nM | 20.4 nM
AGUAAUCUAUCAGAUACCAGACCCUCUUUAACAUGAGGAUCACCCAUGUCUAUGUUCUACGUCCCUUGGCAGCUGUAAAUGAUAA | 45.9 nM | 20.9 nM |  | 
GAAUAUUACAUGAGGAUCACCCAUGUAGAUACCAGCCUUGAUUGUGGCCCUUGGCAGCUACGCCGUGAAUGCCUCAGUUGCUUAC |  |  | 90.7 nM | 31.5 nM
AGGAAACAACAUGAGGAUCACCCAUGUGAUACCAGUCAAAUAAAAGACCCUUGGCAGCACACAUGACAUGAGGAUCACCCAUGUA | 31.9 nM | 77 nM |  | 
UGGUACAUGAGGAUCACCCAUGUUCCAGAUACCAGAUACCCGGUUAUCCCUUGGCAGCUGGUGGUACAUGAGGAUCACCCAUGUG |  |  | 36.1 nM | 86.7 nM
AUCCUUAAUAGGGUAAAUGGAUAAAGUGAUACCAGUCAAAUACAAGACCCUUGGCAGCACAAGGACAUGAGGAUCACCCAUGUCA | 20.5 nM | 14.7 nM |  | 
UAUCUUGCGGGCGCCCGCAAGGUUGCGGAUACCAGCGAGAUAAAUCGCCCUUGGCAGCCGAACAUGAGGAUCACCCAUGUCGGAC | 9.99 nM | 12.7 nM |  | 
UCGCAUUGCUGCGAUACCAGACAUGAGGAUCACCCAUGUACCAAGAAAACGUACAUAAAUGUCCCUUGGCAGCGCAGCAAUGCGU |  |  | 443 nM | 1110 nM
ACAUGAGGAUCACCCAUGUAGUGGCACGAUACCAGCUGAUCCCGUGGCCCUUGGCAGCGUCCGGUGUGGUCUGCCGGGAUGGAGC | 23.7 nM | 28.4 nM |  | 
UGGUACAUGAGGAUCACCCAUGUGCCGGAUACCAGAGAGCCGGCUCUCCCUUGGCAGCUGGCGCGACAUGAGGAUCACCCAUGUG |  |  | 25.2 nM | 38.4 nM
CGACGAUACCUGGAUACCAGCGACAUGAGGAUCACCCAUGUAUGUGGAUCAGCCAUGAUAUGCCCUUGGCAGCCACCAAAGUCGG |  |  | 14.9 nM | 51.9 nM
ACGAUACGACAUGAGGAUCACCCAUGUGAUACCAGCGUGGAAACACGCCCUUGGCAGCACAAAUACUCCAGAAACGUAUCGAAAA |  |  | 239 nM | 389 nM
GAGCUGAUGUAGGGCGGAUAUCCGUGAGAUACCAGUACAGAAAUGUACCCUUGGCAGCUCUUCCUUACAUGAGGAUCACCCAUGU |  |  | 19.4 nM | 36.1 nM
AUAAUGGGUUUCGGACUAUCAUGGAAUGAUACCAGAUACUUAGAAAUCCCUUGGCAGCAUGAGGACAUGAGGAUCACCCAUGUAU |  |  | 57.9 nM | 61.5 nM
GCGAUACAUGAGGAUCACCCAUGUGCAGAUACCAGAGGUGCAUGCCUCCCUUGGCAGCUGCGACGCUCUGGCAUCUUGUGGGAUG | 69.1 nM | 71 nM |  | 
ACGAACGAUAGCGAUACCAGACGUACAUGAGGAUCACCCAUGUUUUGGGUAAGGUUAAUAGUCCCUUGGCAGCGCUUUAAGUUCG |  |  | 59.6 nM | 469 nM
AUAAGUAAUGUCUCGUGUAUUAUUACAGAUACCAGACUAUCCUAUGUCCCUUGGCAGCUGGAUUACAUGAGGAUCACCCAUGUGG |  |  | 43.6 nM | 35 nM
AGUACUCGAACGGAUACCAGCCGGACAUGAGGAUCACCCAUGUCCUACCUCUGUUCGGUUGGCCCUUGGCAGCCGUUCGUGUACA | 99.4 nM | 93.3 nM |  | 
UUAUUUAUAAUGGAUACCAGUUUAAUGGCCGCAAAUCCUGACAUGAGGAUCACCCAUGUAAGCCCUUGGCAGCUGUUAUGGGUUU |  |  | 34.8 nM | 41.3 nM
CGUGGUGGGACGGAUACCAGCCACCGCGGCAACGCAACAUGAGGAUCACCCAUGUUGGGUGGCCCUUGGCAGCUGUCCUGCGGCG | 11.5 nM | 13.4 nM |  | 
UGAUCCUACAGAGAUACCAGUGCCACUAAAUAACUAAACACAUGAGGAUCACCCAUGUAACACCCUUGGCAGCUCAACUAAAGGG | 27.4 nM | 19.2 nM |  | 
AGAUAACAUGGUUUAAUAAGUUAAACUGAUACCAGUGUAUAUAAUCACCCUUGGCAGCAGCAACAUGAGGAUCACCCAUGUAAUA | 17.2 nM | 21.9 nM |  | 
